Counter-ions that a name gives are not always drawn.
Legend:
[1] = biological target: 5-hydroxytryptamine receptor 2A (Rattus norvegicus, UniProt P14842); experiment: The binding affinity was evaluated on 5-hydroxytryptamine 2A receptor expressed in rat cortex by using [3H]ketanserin as radioligand.
Outline: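 Rat cerebral cortex membranes in Tris-HCl pH 7.4 with 10 μM pargyline and 0.1% ascorbic acid. Incubated 20 min at 37 °C with 0.7–1.3 nM [3H]ketanserin. Nonspecific binding with 2 μM ketanserin. Filtration and scintillation counting. Ki by Cheng-Prusoff. 2–3 experiments in triplicate.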

[2] = biological target: T1, Alpha-2A adrenergic receptor [16-465]/Alpha-2B adrenergic receptor/Alpha-2C adrenergic receptor (Rattus norvegicus, UniProt P19328+P22086+P22909); experiment: The binding affinity was evaluated on alpha-2 adrenergic receptor expressed in rat cortex by using [3H]rauwolscine as radioligand.
T1 construct: 16-465
T1 sequence (P22909 whole entry): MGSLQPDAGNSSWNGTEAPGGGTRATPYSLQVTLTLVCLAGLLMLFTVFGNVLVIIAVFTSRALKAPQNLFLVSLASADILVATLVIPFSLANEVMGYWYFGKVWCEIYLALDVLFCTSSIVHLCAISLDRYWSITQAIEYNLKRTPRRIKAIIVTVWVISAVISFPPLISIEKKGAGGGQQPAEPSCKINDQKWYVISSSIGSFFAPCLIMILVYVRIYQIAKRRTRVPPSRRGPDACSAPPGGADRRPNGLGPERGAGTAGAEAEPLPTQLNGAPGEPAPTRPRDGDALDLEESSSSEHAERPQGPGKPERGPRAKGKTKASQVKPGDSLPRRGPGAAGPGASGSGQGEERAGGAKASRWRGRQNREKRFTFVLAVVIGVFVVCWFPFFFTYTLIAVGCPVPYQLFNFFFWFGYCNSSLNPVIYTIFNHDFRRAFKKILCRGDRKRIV
T1 sequence (P22086 whole entry): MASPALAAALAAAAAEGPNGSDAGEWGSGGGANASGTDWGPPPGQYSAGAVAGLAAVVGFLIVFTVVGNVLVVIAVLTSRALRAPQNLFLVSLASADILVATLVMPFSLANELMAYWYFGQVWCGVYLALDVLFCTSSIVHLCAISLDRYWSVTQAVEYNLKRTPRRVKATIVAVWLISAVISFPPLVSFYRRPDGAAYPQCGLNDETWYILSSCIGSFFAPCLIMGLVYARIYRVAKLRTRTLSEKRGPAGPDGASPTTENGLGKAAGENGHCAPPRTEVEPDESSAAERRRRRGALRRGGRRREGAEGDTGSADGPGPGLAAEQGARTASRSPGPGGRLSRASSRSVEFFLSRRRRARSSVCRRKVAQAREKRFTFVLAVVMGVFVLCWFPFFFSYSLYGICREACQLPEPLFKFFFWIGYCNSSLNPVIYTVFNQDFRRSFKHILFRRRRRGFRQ
T1 sequence (P19328 whole entry): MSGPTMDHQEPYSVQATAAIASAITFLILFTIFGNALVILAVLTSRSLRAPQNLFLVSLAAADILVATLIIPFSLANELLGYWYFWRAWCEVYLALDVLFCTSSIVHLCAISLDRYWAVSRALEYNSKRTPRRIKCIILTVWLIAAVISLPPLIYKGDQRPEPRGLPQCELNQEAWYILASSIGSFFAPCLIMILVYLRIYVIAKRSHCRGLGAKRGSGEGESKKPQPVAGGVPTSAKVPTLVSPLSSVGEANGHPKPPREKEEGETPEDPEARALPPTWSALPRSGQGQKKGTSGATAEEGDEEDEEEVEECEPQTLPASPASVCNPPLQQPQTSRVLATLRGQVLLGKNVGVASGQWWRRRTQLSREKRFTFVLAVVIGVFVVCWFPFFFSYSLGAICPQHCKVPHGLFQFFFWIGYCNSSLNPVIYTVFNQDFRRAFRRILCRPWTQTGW
Outline: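 Male Sprague-Dawley rat cerebral cortex membranes, washed in Tris-HCl pH 7.4 and held in buffer with 10 μM pargiline and 0.1% ascorbic acid. Incubated 30 min at 25 °C with 0.5-1.5 nM [3H]rauwolscine; nonspecific binding with 10 μM phentolamine. Filtration, scintillation counting. Ki from Cheng-Prusoff; 2-3 experiments in triplicate.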

[3] = biological target: D(2) dopamine receptor (Rattus norvegicus, UniProt P61169); experiment: The binding affinity was evaluated on Dopamine receptor D2 expressed in rat striatum by using [3H]spiperone as radioligand
Outline: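 Rat striatum membranes in Tris-HCl with 10 μM pargyline, 0.1% ascorbic acid, 120 mM NaCl, 5 mM KCl, 2 mM CaCl2, 1 mM MgCl2. Incubated 15 min at 37 °C with 0.2–0.6 nM [3H]spiperone. Nonspecific binding with 1 μM (+)-butaclamol. Ki by Cheng-Prusoff. 2–3 experiments in triplicate.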

[4] = biological target: T2, Alpha-1B adrenergic receptor (Homo sapiens, UniProt P35368); experiment: The binding affinity was evaluated on cloned human alpha-1B adrenergic receptor expressed in chinese hamster ovary(CHO) cells by using [3H]prazosin as radioligand.
T2 sequence (P35368 whole entry): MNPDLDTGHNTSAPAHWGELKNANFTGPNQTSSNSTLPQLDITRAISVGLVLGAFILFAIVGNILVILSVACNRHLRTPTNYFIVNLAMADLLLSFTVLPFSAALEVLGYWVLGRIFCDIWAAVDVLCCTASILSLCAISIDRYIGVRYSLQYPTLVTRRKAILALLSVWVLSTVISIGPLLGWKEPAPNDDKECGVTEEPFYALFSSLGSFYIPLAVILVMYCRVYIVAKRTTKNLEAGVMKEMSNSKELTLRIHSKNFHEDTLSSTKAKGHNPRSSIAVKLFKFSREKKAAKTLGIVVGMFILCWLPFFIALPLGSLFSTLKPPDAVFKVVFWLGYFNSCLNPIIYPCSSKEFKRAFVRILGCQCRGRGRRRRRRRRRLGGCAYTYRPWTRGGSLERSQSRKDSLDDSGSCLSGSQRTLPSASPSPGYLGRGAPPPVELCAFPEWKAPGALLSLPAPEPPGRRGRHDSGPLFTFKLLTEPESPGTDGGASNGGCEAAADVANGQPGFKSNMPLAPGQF
Outline: (§1)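 Membranes (30 μg protein) from CHO cells stably expressing each human α1 subtype, in 50 mM Tris-HCl pH 7.4. Incubated with 0.1–0.4 nM [3H]prazosin for 30 min at 25 °C, competitor 1 pM–10 μM. Nonspecific binding with 10 μM phentolamine. Ki by Cheng-Prusoff. 2–3 experiments in triplicate.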

[5] = biological target: T3, Alpha-1D adrenergic receptor (Homo sapiens, UniProt P25100); experiment: The binding affinity was evaluated on cloned human Alpha-1D adrenergic receptor expressed in chinese hamster ovary(CHO) cells by using [3H]-prazosin as radioligand.; outline: as §1
T3 sequence (P25100 whole entry): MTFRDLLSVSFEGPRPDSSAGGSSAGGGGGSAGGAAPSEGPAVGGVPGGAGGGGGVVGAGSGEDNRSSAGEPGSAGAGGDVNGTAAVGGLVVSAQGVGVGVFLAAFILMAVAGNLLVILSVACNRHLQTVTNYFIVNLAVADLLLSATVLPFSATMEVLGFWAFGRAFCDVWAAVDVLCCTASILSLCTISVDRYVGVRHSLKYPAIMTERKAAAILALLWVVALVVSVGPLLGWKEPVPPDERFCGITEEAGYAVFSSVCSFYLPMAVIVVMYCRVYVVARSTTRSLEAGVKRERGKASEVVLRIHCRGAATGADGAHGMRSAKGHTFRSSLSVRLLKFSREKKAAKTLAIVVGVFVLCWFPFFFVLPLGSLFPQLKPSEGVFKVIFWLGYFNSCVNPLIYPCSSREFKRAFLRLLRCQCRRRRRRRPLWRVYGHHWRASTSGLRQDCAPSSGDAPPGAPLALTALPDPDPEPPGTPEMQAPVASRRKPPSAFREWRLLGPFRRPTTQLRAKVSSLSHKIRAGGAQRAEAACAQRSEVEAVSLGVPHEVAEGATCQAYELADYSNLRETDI

[6] = biological target: T4, 5-hydroxytryptamine receptor 1A (Homo sapiens, UniProt P08908); experiment: The binding affinity was evaluated on cloned human 5-hydroxytryptamine 1A receptor expressed in HeLa cells by using DPAT as radioligand.
T4 sequence (P08908 whole entry): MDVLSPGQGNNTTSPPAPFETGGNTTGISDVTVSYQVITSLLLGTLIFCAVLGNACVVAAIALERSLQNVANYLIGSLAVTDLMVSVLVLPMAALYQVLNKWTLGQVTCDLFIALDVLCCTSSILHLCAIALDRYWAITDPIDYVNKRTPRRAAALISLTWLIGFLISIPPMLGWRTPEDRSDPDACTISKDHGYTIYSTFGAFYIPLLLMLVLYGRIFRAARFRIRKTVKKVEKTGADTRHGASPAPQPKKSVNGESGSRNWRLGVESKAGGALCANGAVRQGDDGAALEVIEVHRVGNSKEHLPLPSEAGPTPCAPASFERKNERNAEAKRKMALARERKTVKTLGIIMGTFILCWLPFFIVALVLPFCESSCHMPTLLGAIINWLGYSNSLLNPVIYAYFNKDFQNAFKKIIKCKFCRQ
Outline: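 Membranes from HeLa cells stably expressing human 5-HT1A, in 50 mM Tris-HCl pH 7.4, 2.5 mM MgCl2, 10 μM pargyline. Nonspecific binding with 10 μM 5-HT. Filtration. Ki by Cheng-Prusoff. 2–3 experiments in triplicate.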

[7] = biological target: T5, Alpha-1A adrenergic receptor (Homo sapiens, UniProt P35348); experiment: The binding affinity was evaluated on cloned human Alpha-1A adrenergic receptor expressed in chinese hamster ovary(CHO) cells by using [3H]prazosin as radioligand.; outline: as §1
T5 sequence (P35348 whole entry): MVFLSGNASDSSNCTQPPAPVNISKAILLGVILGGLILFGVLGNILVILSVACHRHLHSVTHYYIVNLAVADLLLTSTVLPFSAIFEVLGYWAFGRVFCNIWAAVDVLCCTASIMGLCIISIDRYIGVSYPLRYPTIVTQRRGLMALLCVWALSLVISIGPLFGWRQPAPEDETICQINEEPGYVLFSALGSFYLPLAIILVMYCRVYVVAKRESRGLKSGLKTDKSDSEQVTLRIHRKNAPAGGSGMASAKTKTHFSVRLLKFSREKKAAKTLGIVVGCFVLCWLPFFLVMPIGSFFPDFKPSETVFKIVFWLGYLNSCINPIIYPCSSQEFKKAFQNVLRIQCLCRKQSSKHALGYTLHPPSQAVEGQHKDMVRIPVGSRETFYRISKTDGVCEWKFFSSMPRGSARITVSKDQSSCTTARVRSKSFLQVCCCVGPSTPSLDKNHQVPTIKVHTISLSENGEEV

[8] = biological target: T2, Alpha-1B adrenergic receptor; experiment: The binding affinity was evaluated on cloned human Alpha-1B adrenergic receptor expressed in chinese hamster ovary(CHO) cells by using [3H]prazosin as radioligand.; outline: as §1
[9] = biological target: T5, Alpha-1A adrenergic receptor; experiment: The binding affinity was evaluated on cloned human alpha-1A adrenergic receptor expressed in chinese hamster ovary(CHO) cells by using [3H]prazosin as radioligand.; outline: as §1
[10] = biological target: T3, Alpha-1D adrenergic receptor; experiment: The binding affinity was evaluated on cloned human alpha-1D adrenergic receptor expressed in chinese hamster ovary(CHO) cells by using [3H]prazosin as radioligand.; outline: as §1
[11] = biological target: T1, Alpha-2A adrenergic receptor [16-465]/Alpha-2B adrenergic receptor/Alpha-2C adrenergic receptor; experiment: The binding affinity was evaluated on Alpha-2 adrenergic receptor expressed in rat cortex by using [3H]rauwolscine as radioligand.
Outline: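 Male Sprague-Dawley rat cerebral cortex membranes, washed in Tris-HCl pH 7.4 and resuspended with 10 μM pargyline and 0.1% ascorbic acid. Incubated 30 min at 25 °C with 0.5–1.5 nM [3H]rauwolscine. Nonspecific binding with 10 μM phentolamine. Filtration on PEI-treated filters. Ki by Cheng-Prusoff. 2–3 experiments in triplicate.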

Sequence of D(2) dopamine receptor (P61169 whole entry): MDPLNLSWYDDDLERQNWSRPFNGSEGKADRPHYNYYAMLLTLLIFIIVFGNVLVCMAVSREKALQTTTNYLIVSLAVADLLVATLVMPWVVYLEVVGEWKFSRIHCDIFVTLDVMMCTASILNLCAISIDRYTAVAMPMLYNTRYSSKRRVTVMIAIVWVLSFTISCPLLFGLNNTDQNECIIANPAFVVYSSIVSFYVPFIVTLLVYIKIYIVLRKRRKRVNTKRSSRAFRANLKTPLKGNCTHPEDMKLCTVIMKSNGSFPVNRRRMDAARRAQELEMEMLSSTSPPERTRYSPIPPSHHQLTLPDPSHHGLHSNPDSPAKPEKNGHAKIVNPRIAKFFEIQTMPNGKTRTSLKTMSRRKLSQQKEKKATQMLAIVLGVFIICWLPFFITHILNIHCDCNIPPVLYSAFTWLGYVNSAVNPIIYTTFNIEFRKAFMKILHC
Sequence of 5-hydroxytryptamine receptor 2A (P14842 whole entry): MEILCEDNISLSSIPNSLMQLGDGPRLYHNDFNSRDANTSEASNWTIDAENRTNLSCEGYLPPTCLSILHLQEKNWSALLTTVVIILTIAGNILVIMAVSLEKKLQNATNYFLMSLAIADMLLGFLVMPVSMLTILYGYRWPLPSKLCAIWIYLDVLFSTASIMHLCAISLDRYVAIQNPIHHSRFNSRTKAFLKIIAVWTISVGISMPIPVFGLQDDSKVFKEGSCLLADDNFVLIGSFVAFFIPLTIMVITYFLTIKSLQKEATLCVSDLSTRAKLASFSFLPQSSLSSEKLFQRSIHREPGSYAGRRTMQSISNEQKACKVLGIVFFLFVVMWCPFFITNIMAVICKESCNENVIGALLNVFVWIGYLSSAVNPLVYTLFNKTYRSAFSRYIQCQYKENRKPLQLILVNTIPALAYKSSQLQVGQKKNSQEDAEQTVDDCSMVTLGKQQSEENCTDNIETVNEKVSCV

| pKi [5] | pKi [6] | pKi [7] | pKi [8] | pKi [9] | pKi [10] | pKi [11] | SMILES | pKi [1] | pKi [2] | pKi [3] | pKi [4] |
| --- | --- | --- | --- | --- | --- | --- | --- | --- | --- | --- | --- |
|  |  |  |  |  |  |  | CCCN(CCC)C1CCc2cccc(O)c2C1 (stereo not given) | < 6 | 6.08 | < 6 | < 6 |
| 10.2 | 7.93 | 9.33 | 9.27 |  |  |  | COc1cccc(OC)c1OCCNCCOc1ccccc1OCc1ccccc1 |  |  |  |  |
|  | 7.36 |  | < 6 | 7.42 | 6.37 |  | COc1cccc(OC)c1OCCNCC1C(=O)c2ccccc2SC1c1ccccc1 (stereo not given) |  |  |  |  |
| 7.28 | 6.84 | 8.49 | 6.58 | 6.78 | 6.86 | < 6 | COc1cccc(OC)c1OCCNCC1Oc2ccccc2CC1c1ccccc1 (stereo not given) | < 6 |  | < 6 | 6.51 |
| 6.95 | 8.08 | 7.14 | 6.84 |  |  |  | COc1cccc(OC)c1OCCNCC1=Cc2ccccc2OC1c1ccccc1 (stereo not given) |  |  |  |  |
|  | 6.73 |  |  | 9.22 | 7.93 |  | COc1cccc(OC)c1OCCNCC1C(=O)c2ccccc2OC1c1ccccc1 (stereo not given) | 6.2 | < 6 | < 6 | 6.84 |

| SMILES | pKi [5] | pKi [6] | pKi [7] | pKi [8] | pKi [9] | pKi [10] | pKi [11] | pKi [1] | pKi [2] | pKi [3] | pKi [4] |
| --- | --- | --- | --- | --- | --- | --- | --- | --- | --- | --- | --- |
| COc1cccc(OC)c1OCCNCC1C(=O)c2ccccc2CC1c1ccccc1 (stereo not given) |  | 6.83 |  |  | 8.06 | 6.88 |  | 6.63 | 6.45 | < 6 | 6.11 |
| COc1cccc(OC)c1OCCNCC1COc2ccccc2O1 (stereo not given) [WB-4101 hydrochloride] |  | 8.68 |  |  | 9.37 |  |  | 6 | 7.83 | 6.91 |  |

Reference: BindingDB's records for doi:10.1021/jm9910324 (University of Camerino, 1999)
